Screening data from PubChem BioAssay.
DDE Tn7 FP inh: disrupts Tn7 cyclic peptide binding to fibrin D-Dimer-E complex; inhibition, % at 8.3 µM; 370,000 compounds, 0.13% hits; P02675; FP displacement of FITC-Tn7 peptide from fibrin DD(E); 0% = median of compound wells per plate;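 active means inhibition above the mean of compounds falling within the control limits plus 3 SD of them, cut at about 14% in these data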;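 further: 0% = plate median of compound wells and 100% = 10 µM Aha-Tn7 peptide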
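assay system = human clot-derived fibrin DD(E) complex | quantity = Fibrin-DD(E) at 2 µM final | timing = 10 min preincubation, 3 h with tracer, room temperature | signal = fluorescence polarization | measure = percent inhibition | benchmarks = high control wells with 10 µM unlabelled Aha-Tn7 peptide (full inhibition) | replicates = singlicate testing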
MBD2 DNA inh: blocks human MBD2 binding to methylated DNA; TR-FRET, MBD2 binding to methylated oligonucleotide; inhibition, % at 4.4 µM; 370,000 compounds, 0.31% hits; AID 686964; in the data active means inhibition above about 13%
TDP2 absorb: blocks human TDP2 phosphodiesterase activity; O95551; recombinant TDP2, T5PNP hydrolysis, p-nitrophenol absorbance 415 nm; inhibition, % at 12.8 µM; 370,000 compounds, 0.34% hits; AID 720702;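 active means inhibition above the mean of all tested compounds plus 3 SD, set per campaign, cut at about 25% in these data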;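 further: 0% = DMSO with enzyme and 100% = buffer with substrate but no TDP2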
Target sequence (O95551 whole entry, looked up): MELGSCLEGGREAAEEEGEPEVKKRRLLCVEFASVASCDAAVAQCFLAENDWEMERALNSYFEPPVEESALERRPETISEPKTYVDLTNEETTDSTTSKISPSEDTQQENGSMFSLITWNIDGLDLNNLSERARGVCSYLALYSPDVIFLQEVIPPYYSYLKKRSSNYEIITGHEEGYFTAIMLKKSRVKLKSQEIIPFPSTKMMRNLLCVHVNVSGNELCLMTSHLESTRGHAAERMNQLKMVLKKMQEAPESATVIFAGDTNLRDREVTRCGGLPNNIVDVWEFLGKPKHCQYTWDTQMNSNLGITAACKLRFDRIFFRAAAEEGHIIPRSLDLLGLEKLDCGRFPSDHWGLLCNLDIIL
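Test system: Human TDP2 enzyme | Reagent: 5 mM T5PNP | Compound dosing: 12.8 µM single point, 1% DMSO | Incubation: Enzyme reaction with compound for 2 h at 37 °C | Technique: p-Nitrophenol epi absorbance | Read-out: % inhibition relative to enzyme-containing and enzyme-free wells | Benchmarks: High control without enzyme, low control DMSO plus TDP2 | Replicates: Singlicate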
UHRF1 MBD2 ctr: human UHRF1 methylated DNA binding inhibitors; inhibition, % at 4.4 µM; 370,000 compounds, 0.75% hits; Q96T88; AID 687016; UHRF1 binding to methylated oligo, TR-FRET; in the data active means inhibition above about 21%;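 further: UHRF1 SRA domain binding a hemimethylated CpG hairpin DNA probe; 0% = median of test compound wells and 100% = reference inhibitor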
Tn6 DDE FP: inhibitors of Tn6 peptide binding to human fibrin DD(E); P02675; Fibrin DD(E) TRITC-Tn6 fluorescence polarization displacement; inhibition, % at 8.3 µM; 370,000 compounds, 0.21% hits; AID 720509;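 active means inhibition above a per-campaign cutoff: mean of compounds within control limits plus 3 SD, cut at about 15% in these data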;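 further: 0% = median of all compound wells on the plate and 100% = blocking peptide control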
LEDGF integ inh: blocks HIV-1 LEDGF/p75-dependent DNA integration; 370,000 compounds, 0.64% hits; AID 743269; TR-FRET IN-LEDGF/p75 DNA integration, Eu/Cy5; inhibition, % at 3.7 µM;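 active means inhibition above the screen-wide mean plus 3 SD, cut at about 13% in these data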;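 further: signal is the Cy5 over europium emission ratio at 671 and 618 nm; 0% = plate median of compound wells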
The depositor's hits bear a star; + = active, no number. Hits are enriched below; roughly 1.9% of the tested compounds scored in any of these assays.

SMILES | DDE Tn7 FP inh | MBD2 DNA inh | TDP2 absorb | UHRF1 MBD2 ctr | Tn6 DDE FP | LEDGF integ inh
CCc1ccc(OCC(=O)NC(=S)Nc2ccc(C(C)=O)cc2)c(Br)c1 | -8 | 7 | -4 | 24* | -5 | 5
O=S(=O)(c1ccccc1)N1CCCc2nc(-c3ccc(F)cc3)ccc21 | 2 | 0 | -3 | -1 | 6 | -2
Cc1ccccc1Cn1cc(CN2[C@H](Cc3ccccc3)COc3cc(Br)ccc3S2(=O)=O)nn1 | 0 | 3 | -7 | 1 | -1 | -3
COC(=O)c1ccc2nc(-c3ccc(OC)c(OC)c3)c(Cc3ccccc3OC)n2c1 | -1 | 8 | 5 | 23* | 5 | -4
Cc1ccc(Oc2cccc3c2S(=O)(=O)N([C@H](C)c2ccccc2)C[C@@H](COCc2ccccc2)O3)cc1 | 3 | 1 | 7 | 0 | -4 | 2
COc1ccc(S(=O)(=O)Nc2cccc(S(=O)(=O)N(C)C)c2)cc1[N+](=O)[O-] | 5 | 8 | -5 | 23* | 4 | 0
Clc1ccc(C2=CC(c3ccco3)n3ncnc3N2)cc1 (centres undefined) | 16* | 0 | 8 | -13 | -3 | -2
O=C(N[C@H](C(=O)N1CCC[C@H]1C(=O)NCc1ccccc1)c1ccccc1)c1ccc(Cl)c(Cl)c1 | -7 | 0 | -2 | 0 | -8 | 2
CC1CCCCC1NC(=O)COC(=O)c1c2c(nc3ccccc13)/C(=C\c1ccco1)CC2 (centres undefined) | 5 | 7 | -12 | 20 | 3 | 27*
COC(=O)Cc1nnn2c1[C@H](C)[C@@H](OC)c1ccccc1-2 | 1 | 3 | 2 | -1 | -3 | 3
Nc1ccc2nc(SCc3ccccc3F)sc2c1 | -1 | -1 | 14 | 23* | 9 | 0
COc1ccc(Cl)cc1NC(=O)Cn1c(=O)n2nc(C)nc2c2ccccc21 | -1 | 3 | 4 | 70* | 0 | -2
COC(=O)C1=C(N)OC2=C(C(=O)CCC2)C1c1ccc2c(c1)OCO2 (centres undefined) | -1 | -3 | 12 | -1 | -9 | 6
Cc1cc(C)cc(NC(=O)NC2CCN(S(=O)(=O)c3ccc(F)cc3)CC2)c1 | -2 | -1 | 9 | -1 | 1 | 5
O=C1CCCN1CC1CCCN(Cc2nc(COc3ccccc3)no2)C1 (centres undefined) | 11 | 2 | -2 | 23* | -1 | 0
COc1ccc(N2CCN(CCCNC(=O)Cn3c(=O)c4cccn4c4c(C)ccnc43)CC2)cc1 | 2 | 0 | -5 | 3 | -2 | 4
COc1ccc(C2SCC(=O)N2c2ccccc2)cc1 (centres undefined) | -2 | 11 | -5 | 22* | -3 | -1
CCCn1cnnc1CNC(=O)[C@@H](Cc1ccccc1)NC(=O)[C@H]1O[C@@H](n2ccc(=O)[nH]c2=O)[C@H](O)[C@@H]1O | -6 | 1 | 0 | -2 | 5 | 6
COC(=O)Cc1nnn2c1[C@H](C)[C@H](C(C)(C)C)OCC2 | -5 | 0 | 4 | -2 | -3 | 1
COc1ccc(NC(=O)N(C)C[C@@H]2OCc3cnnn3CCCC(=O)N([C@H](C)CO)C[C@H]2C)c(OC)c1 | 1 | -5 | 7 | -2 | 4 | -1
Clc1cccc(Cl)c1/C=N\Nc1nccs1 | 0 | 2 | 3 | -2 | -3 | -1
O=C1CSc2ccc(C(=O)Nc3cccc(S(=O)(=O)Nc4ccc(Br)cc4)c3)cc2N1 | -4 | 7 | -4 | 3 | + | 5
O=C(Nc1ccccc1Cl)C1C2CCC3C(CCC21)C3(Cl)Cl (centres undefined) | -5 | -4 | 6 | -1 | -6 | -3
COC(=O)c1ccc2nc(-c3ccc(OC)c(OC)c3)c(Cc3ccccc3C(F)(F)F)n2c1 | -4 | 5 | 2 | 24* | 1 | 2
C/C=C/C=C\C(=O)Nc1cccc(C2=NOC3(C2)C[C@H](C(N)=O)N(C(=O)CC#N)C3)c1 (some centres undefined) | 6 | 19* | 3 | 13 | 0 | 2
CC(=O)c1nn(-c2ccc(Cl)cc2)cc1C(=O)c1ccc(C)cc1 | -5 | 9 | -12 | 26* | 3 | -4
Cn1nc(-c2ccccc2)cc1NC(=O)Nc1ccccc1F | -6 | -2 | -4 | 68* | 3 | 3
